Assay results taken from ChEMBL document CHEMBL1240484, “New 4H-chromen-4-one and 2H-chromene derivatives as anti-picornavirus capsid-binders” (Bioorg Med Chem, 2010).

How the values were obtained:
[1] = test system: Enterovirus A71; assay: Antiviral activity against Human enterovirus 71 infected in human Hep2 cells after 2 days by plaque reduction assay; type: functional, organism-based; details: for IC50: Enterovirus A, HEp-2, 48 h; for Activity: HEp-2
Summary of the method: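 Inoculum removed, then plaque overlay with fourfold drug dilutions starting from the MNTC. Two days at 37 °C, neutral red (0.2 mg/mL in PBS pH 7.4) staining, plaques counted, triplicate wells. IC50 taken from log dose vs % plaque reduction.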

[2] = test system: Enterovirus A71; assay: Antiviral activity against Human enterovirus 71 infected in human Hep2 cells at maximum non-cytotoxic concentration […] by plaque reduction assay; type: functional, HEp-2
[3] = Cytotoxicity against human HeLa cells after 3 days by XTT assay; type: cell-based; details: read-out: TC50
Summary of the method: (§1)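 HeLa cells seeded at 2 × 10³ per well with twofold compound dilutions from the maximum soluble concentration, quadruplicate wells, 37 °C in 5% CO2 for 3 days until controls were confluent. Morphology also scored microscopically. MNTC is the highest dose with no toxicity or growth reduction.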

[4] = Therapeutic index, ratio of TC50 for human HeLa cells to IC50 for HRV 14; type: cell-based; details: read-out: TI
Summary of the method: (§2)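 Therapeutic index calculated as TC50 for HeLa cells (XTT, 3 days) divided by IC50 for plaque reduction of HRV 14 or HRV 1B in HeLa cells.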

[5] = Therapeutic index, ratio of TC50 for human HeLa cells to IC50 for HRV 1B; type: cell-based; details: read-out: TI; summary of the method: as §2
[6] = Cytotoxicity against human HeLa cells assessed as maximum non-cytotoxic concentration after 3 days by XTT assay; type: cell-based
Summary of the method: as §1, with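 “confluent. XTT added (final 0.15 mg/mL) for 4 h, absorbance read at 492 nm with 690 nm reference.” for “confluent.”, “microscopically. […]” for “microscopically.”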

[7] = test system: rhinovirus B14; assay: Antiviral activity against Human rhinovirus 14 infected in human HeLa cells after 3 days by plaque reduction assay; type: functional, organism-based; details: for IC50: Rhinovirus B, 72 h
Summary of the method: (§3)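 HeLa monolayers infected with ATCC HRV 14 or 1B at about 100 plaques per well, 1 h adsorption at 33 °C. Inoculum removed, then plaque overlay with fourfold drug dilutions from the MNTC. Three days at 33 °C, neutral red (0.2 mg/mL, PBS pH 7.4) staining and plaque count, triplicate wells. IC50 from log dose vs % reduction relative to mock-treated control. Otherwise % inhibition at MNTC is reported.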

[8] = Cytotoxicity against human Hep2 cells assessed as maximum non-cytotoxic concentration after 3 days by XTT assay; type: cell-based, HEp-2
Summary of the method: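 Hep-2 cells grown in high-glucose DMEM, seeded at 2 × 10³ per well with twofold dilutions from the maximum soluble concentration, quadruplicate wells, 3 days at 37 °C in 5% CO2. XTT (final 0.15 mg/mL) for 4 h, read at 492/690 nm, plus microscopic scoring. MNTC is the highest dose causing no toxic effect or growth reduction.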

[9] = test system: rhinovirus A1B; assay: Antiviral activity against Human rhinovirus 1B infected in human HeLa cells after 3 days by plaque reduction assay; type: functional, organism-based; details: for IC50: Rhinovirus A, 72 h; summary of the method: as §3
[10] = test system: rhinovirus B14; assay: Antiviral activity against Human rhinovirus 14 infected in human HeLa cells at maximum non-cytotoxic concentration after 3 days by plaque reduction assay; type: functional; summary of the method: as §3

IC50 [1] [µM] | IC50 [7] [µM] | IC50 [9] [µM] | Structure (SMILES) | Activity [1] | inhibition (INH) [2] [%] | CC50 at 72 h [3] [µM] | selectivity ratio [4] | selectivity ratio [5] | MNTC at 72 h [6] [µM] | Activity [7] | MNTC at 72 h [8] [µM] | Activity [9] | inhibition (INH) [10] [%]
> 50 | 11.2 | 11.2 | Clc1ccc2c(c1)C=C(/C=C/c1ccccc1)CO2 | Dose-dependent effect | 30.8 | 100 | 8.95 | 8.93 | 50 | Dose-dependent effect | 50 | Dose-dependent effect | –
> 6.25 | > 6.25 | 0.54 | Clc1ccc(/C=C/C=C/C2=Cc3cc(Cl)ccc3OC2)cc1 | Dose-dependent effect | 39.1 | 12.5 | – | 23.1 | 6.25 | Dose-dependent effect | 6.25 | Dose-dependent effect | 12.8
> 25 | 15 | 5.27 | O=c1c(/C=C/C=C/c2ccccc2)coc2ccccc12 | Dose-dependent effect | 39.8 | 50 | 3.33 | 9.49 | 25 | Dose-dependent effect | 25 | Dose-dependent effect | –
– | – | – | Clc1ccc(C2CCc3cc(Cl)ccc3O2)cc1 (centres undefined) | – | – | – | – | – | – | – | 10 | – | –
> 50 | 18.4 | 0.4 | Clc1ccc(/C=C/C2=Cc3ccccc3OC2)cc1 | Dose-dependent effect | 49.7 | 100 | 5.44 | 250 | 50 | Dose-dependent effect | 50 | Dose-dependent effect | –
> 25 | 4.07 | 4.09 | O=c1c(/C=C/C=C/c2ccc(Cl)cc2)coc2ccccc12 | Dose-dependent effect | 49.1 | 50 | 12.3 | 12.2 | 25 | Dose-dependent effect | 25 | Dose-dependent effect | –
> 25 | 5.52 | 4.54 | O=c1c(/C=C/c2ccc(Cl)cc2)coc2ccccc12 | Dose-dependent effect | 21.6 | 50 | 9.06 | 11 | 25 | Dose-dependent effect | 25 | Dose-dependent effect | –
> 50 | 50 | 30.8 | C1=C(/C=C/C=C/c2ccccc2)COc2ccccc21 | Dose-dependent effect | 29.5 | 100 | 2 | 3.24 | 50 | Dose-dependent effect | 50 | Dose-dependent effect | –
> 12.5 | 8.28 | 7.13 | Clc1ccc(/C=C/C2=Cc3cc(Cl)ccc3OC2)cc1 | Dose-dependent effect | 46.6 | 50 | 6.04 | 7.01 | 25 | Dose-dependent effect | 12.5 | Dose-dependent effect | –
> 50 | 4.36 | 3.12 | O=c1c(/C=C/c2ccccc2)coc2ccccc12 | Dose-dependent effect | 34.6 | > 200 | > 45.9 | > 64.2 | > 200 | Dose-dependent effect | 50 | Dose-dependent effect | –
